An excerpt weighted towards active compounds, which were near 2.6% of everything screened.
NadD inh: blocks S. aureus nicotinate mononucleotide adenylyltransferase. purified NadD enzyme, colorimetric absorbance read-out. inhibition, % at 20 µM. 360,000 compounds, 0.78% hits. AID 602399; in the data active = inhibition above about 26%
LMPTP inh: blocks human LMPTP phosphatase. P24666. recombinant LMPTP-A, OMFP fluorogenic substrate, fluorescence intensity. inhibition, % at 20 µM. 360,000 compounds, 0.22% hits. AID 651560;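 active = compounds that cut the enzyme signal by at least half of the control window in the single-dose screen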;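 also: plate controls were DMSO wells with enzyme plus substrate for no effect and substrate without enzyme for full effect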
Target sequence (P24666 whole entry, looked up): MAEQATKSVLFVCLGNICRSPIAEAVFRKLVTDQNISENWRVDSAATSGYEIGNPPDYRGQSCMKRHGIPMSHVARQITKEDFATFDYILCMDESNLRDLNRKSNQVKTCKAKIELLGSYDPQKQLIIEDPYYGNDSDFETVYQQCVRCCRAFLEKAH
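test system = LMPTP-A | amount = 0.625 nM LMPTP-A final | reagent = fluorogenic phosphatase substrate OMFP at 400 µM final | incubation = 50 min at room temperature | benchmarks = no-enzyme low control, uninhibited high control | medium = Bis-Tris pH 6.0, DTT, detergent | signal = fluorescence intensity of OMFP turnover product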
rCAG binder-1: r(CAG) repeat RNA binding | inhibition, % at 3 µM | 370,000 compounds, 1.3% hits | TO-PRO-1 dye displacement fluorescence;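 active = inhibition above the plate cutoff, the mean of all test compounds on that plate plus 3 SD, cut at about 35% in these data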;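 also: 0% = DMSO alone and 100% = 100 µM mitoxantrone as full dye displacement; higher means more dye released from RNA so lower well fluorescence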
Scp-1 inhibitor: blocks human Scp-1 phosphatase activity; 340,000 compounds, 0.88% hits; Recombinant Scp1, phosphopeptide, malachite green phosphate absorbance; Q9GZU7; AID 493091; inhibition, % at 20 µM;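 active = inhibition above about 50% at 20 µM, limit read from the data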;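 also: plate controls were DMSO wells with enzyme for no effect and wells lacking enzyme for full effect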
Target sequence (Q9GZU7 76-261 limits assumed): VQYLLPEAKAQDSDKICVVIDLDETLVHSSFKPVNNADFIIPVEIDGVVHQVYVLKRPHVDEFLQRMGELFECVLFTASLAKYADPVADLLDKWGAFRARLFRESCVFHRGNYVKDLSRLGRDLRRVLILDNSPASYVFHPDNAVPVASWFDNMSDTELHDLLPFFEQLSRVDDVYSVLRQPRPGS
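assay system = SCP-1 phosphatase catalytic domain, residues 76-261 | buffer or medium = 50 mM Tris acetate pH 5.5, 0.005% Tween-20, 10 mM MgCl2 | incubation = enzyme reaction 45 min at room temperature, colour 5 min, stabilisation 30 min | signal = Phosphate-binding colour reagent, absorbance read at 630 nm | measure = % inhibition at 20 µM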
STEP block: STEP (human) phosphatase inhibition; P54829; recombinant STEP, OMFP fluorogenic substrate, fluorescence; inhibition, % at 20 µM; 360,000 compounds, 0.25% hits;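 active = inhibition at 20 µM, scaled per plate between control wells, above about 37%, limit read from the data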;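 also: 0% = DMSO with enzyme and substrate and 100% = substrate only without enzyme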
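Assay system: isolated STEP enzyme / Timing: 20 min at room temperature, dark / Doses: 20 µM, 1% DMSO / Technique: fluorescence intensity, excitation 480 nm, emission 540 nm / Reagent: fluorogenic phosphatase substrate OMFP at 25 µM final / Measure: percent inhibition scaled to no-enzyme and uninhibited-enzyme controls, plate-pattern corrected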
rCAG bind conf: r(CAG) RNA repeat binding, confirmation | inhibition, % at 3 µM | TO-PRO-1 dye displacement fluorescence | AID 652065 | shares compounds with rCAG binder-1 | 4,300 compounds, 70% hits;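 active = inhibition above a per-plate cutoff, the mean inhibition of sample wells plus 3 SD, cut at about 35% in these data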;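 also: loss of TO-PRO-1 fluorescence as compound displaces dye from 1x1 AA loop RNA; 0% = DMSO only wells and 100% = 100 µM mitoxantrone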
dCAG dye counter: counter-screen for rCAG RNA binders: DNA CAG dye complex inhibitors; d(CAG) DNA oligo TO-PRO-1 dye displacement, fluorescence; AID 652068; shares compounds with rCAG binder-1; 4,300 compounds, 94% hits; inhibition, % at 3 µM;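 active = inhibition above its plate's cutoff, the mean test-well inhibition plus 3 SD, cut at about 4.8% in these data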;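 also: 0% = DNA dye mix with DMSO and 100% = 100 µM mitoxantrone; hits displace the dye from DNA and so lower well fluorescence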
dCAG dye DR: disrupts DNA CAG TO-PRO-1 complex in dose response; shares compounds with rCAG binder-1; IC50, µM; AID 686960; 250 compounds, 20% hits; DNA CAG/GTC duplex TO-PRO-1 dye displacement fluorescence; in the data active = IC50 below about 10 µM
dCAG DNA bind: DNA CAG dye complex inhibition, late stage dose response; shares compounds with rCAG binder-1; d(CAG) DNA duplex TO-PRO-1 dye displacement, fluorescence; IC50, µM; 30 compounds, 80% hits
rCAG binder-2: molecules binding r(CAG) RNA repeats, late stage dose response; shares compounds with rCAG binder-1; r(CAG) RNA TO-PRO-1 dye displacement, fluorescence; IC50, µM; 30 compounds, 100% hits
* hit, by the source's call; i = inactive; . = not tested or not shown. Unless noted, no rule for the calls is given here.

SMILES	NadD inh	LMPTP inh	rCAG binder-1	Scp-1 inhibitor	STEP block	rCAG bind conf	dCAG dye counter	others
CCCC[C@H]1C2CC(OC(=O)Nc3ccccc3Cl)C(C2)[C@H]2CCCCN21 (some centres undefined)	.	.	1	.	.	.	.
CCOC(=O)C1=C(C)N=c2sc(=Cc3ccc(OCC(=O)O)cc3)c(=O)n2C1c1ccc(Cl)cc1 (centres undefined)	4	76*	83*	.	10	59*	26*
O=C(/C=C\c1ccco1)Nc1nc(-c2ccc3ccccc3c2)cs1	10	0	20	-11	-2	.	.
O=C(CCC1CCCCC1)Nc1cccc(C(=O)Nc2ccc(C(=O)O)cc2)c1	-4	-1	35*	-7	-1	27	5.5*
COc1ccc(-c2csc(NC(=O)c3ccccc3F)c2C(=O)O)cc1	-7	-2	48*	-7	1	32	6.1*
CC(C)CSC1=NSC2=NC(=O)/C(=C\c3cccs3)C(=N)N12	2	4	72*	1	1	57*	21*	dCAG dye DR=i;dCAG DNA bind=4.3*;rCAG binder-2=1.7*
O=C(O)CN1C(=O)/C(=C\c2cc(Br)ccc2OCc2ccc([N+](=O)[O-])cc2)SC1=S	24	26	77*	50	24	94*	75*
CCCCNC(=O)C1CCCN1C(=O)Nc1ccc2c(c1)OCO2 (centres undefined)	.	.	2	.	.	.	.
CCOc1ccc(NC(=O)CSc2nnc(-c3n[nH]c4c3CCC4)n2N)cc1	.	.	0	.	.	.	.
COc1ccc2c(c1)CN1CN(C3CCCC3)S(=O)(=O)CC21 (centres undefined)	.	.	9	.	.	.	.
CCCSc1nnc(N2C(=O)C(O)=C(C(=O)c3ccco3)C2c2ccccc2F)s1 (centres undefined)	14	4	48*	0	1	41*	11*
Cc1ccc(-c2[nH]c(-c3ccc(C(=O)O)cc3)nc2-c2ccccc2)cc1	14	0	70*	-4	0	58*	18*
CCOC(=O)Cc1cc(=O)n2[nH]c(-c3ccccc3)c(-c3ccccc3)c2n1	17	0	40*	-3	0	43*	15*
COc1ccc2nc(Nc3nc4cc5c(cc4s3)OCO5)sc2c1	25	2	44*	12	9	32	20*
CC(C)Cc1nn2c(N)c(/C=C3\C=Nc4ccccc43)c(=O)nc2s1	13	4	38*	-6	2	62*	21*
CN1CCN(S(=O)(=O)c2cccc(C(=O)Nc3sc4c(c3-c3nc5ccccc5[nH]3)CCCC4)c2)CC1	18	3	38*	2	0	29	20*
CC(=O)Nc1cc2c(cc1[N+](=O)[O-])-c1ccccc1C2=NO	3	-1	5	0	-2	.	.
COC(=O)C[C@@H]1CC[C@@H]2[C@H](COc3ccc(NC(=O)c4cccc(OC)c4)cc3C(=O)N2C)O1	.	.	2	.	.	.	.
CC(=O)c1ccc(OCc2cn(CC(=O)c3ccc(O)cc3)nn2)cc1	0	0	3	-8	2	.	.
CCN(C(=O)[C@@H](C)[C@@H](O)c1ccc2ccccc2c1)c1ccccc1	.	.	0	.	.	.	.
COc1cccc(OCC(=O)Nc2cc(NC(=O)COc3cccc(OC)c3)cc(C(=O)O)c2)c1	8	0	55*	-1	-1	53*	18*
CCCCS(=O)(=O)NC(=O)C1(C)CCN1C(=O)C/C=C/c1ccccc1 (centres undefined)	4	0	9	.	-1	.	.
CC(=O)N1CCN(c2ccc(N3CCN(Cc4ccccc4)[C@@H](C)C3)c(C)c2)[C@H](C)C1	.	.	0	.	.	.	.
CCC(CO)Nc1cccc2c1S(=O)(=O)N(Cc1cn(Cc3ccc(C(F)(F)F)cc3)nn1)Cc1ccccc1O2 (centres undefined)	.	.	3	.	.	.	.
COc1ccc(-c2nnc(-c3ccc(N)cc3)o2)cc1	5	0	3	-2	0	.	.
SMILES	NadD inh	LMPTP inh	rCAG binder-1	Scp-1 inhibitor	STEP block	rCAG bind conf	dCAG dye counter	others
Nc1nonc1N/N=C/c1c(O)ccc2ccccc12	-7	5	40*	-4	1	20	15*
Cc1ccc(S(=O)(=O)N2[C@@H](c3ccc(C(C)(C)C)cc3)C(C(=O)O)=CC[C@H]2c2ccc3c(c2)OCO3)cc1	26	1	83*	-8	2	82*	46*
CCN1Cc2nnn(Cc3ccccc3)c2-c2ccccc2S1(=O)=O	.	.	0	.	.	.	.
Cc1cccc(C(=O)Nc2nc3ncccn3c2-c2ccccc2)c1	.	.	0	.	.	.	.
CC1CCN(S(=O)(=O)c2nnc(NC(=O)c3ccccc3Br)s2)CC1	1	0	37*	2	-2	28	6.5*
O=C(O)c1ccccc1N/N=C/c1c(Sc2nnnn2-c2ccccc2)nc2ccccn2c1=O	3	-1	9	42	-13	.	.
Cc1cc(C(=O)CSc2nnc(-c3cccs3)n2Cc2ccccc2)c(C)n1C	4	1	-4	3	-2	.	.
CCc1ccc(-n2c(=S)sc3c(=O)n(-c4ccccc4)c(SCC(=O)O)nc32)cc1	-1	-1	41*	-13	1	32	6.9*
CCCC[C@H]1C2CC(OC(=O)Nc3ccccc3OC)C(C2)[C@H]2CCCCN21 (some centres undefined)	.	.	6	.	.	.	.
Cc1ccc(C)c(S(=O)(=O)Nc2ccc(S(=O)(=O)Nc3ncccn3)cc2)c1	0	0	1	-5	-3	.	.
CCCC[C@H]1C2CC(OC(=O)Nc3cccc(C#N)c3)C(C2)[C@H]2CCCCN21 (some centres undefined)	.	.	5	.	.	.	.
O=C(CCCN1C(=O)/C(=C\c2cccs2)SC1=S)Nc1ccc(C(=O)O)cc1	0	1	39*	1	-1	30	7.8*
CC1(C(=O)NS(=O)(=O)c2ccc3c(c2)CCO3)CCN1C(=O)Cc1ccc(-c2ccccc2)cc1 (centres undefined)	5	3	47*	.	0	70*	27*	dCAG dye DR=>30

Screening data: PubChem, several laboratories
